Consider six molecules from ChEMBL document CHEMBL1135471, “Sugar-modified conjugated diene analogues of adenosine and uridine: synthesis, interaction with S-adenosyl-L-homocysteine hydrolase, and antiviral and cytostatic effects” (J Med Chem, 2002).

Calls of active or inactive are those of the source. No cut-off for these calls is given here.

Test [1] has as its target T1, Adenosylhomocysteinase (Homo sapiens, UniProt P23526). In words: Inhibitory constant for S-adenosyl-homocysteine hydrolase, was determined using Kitz and Wilson equation {Kobs = Kinact. [I]/(Ki + [I])}.
Target sequence in this assay (P23526 whole entry): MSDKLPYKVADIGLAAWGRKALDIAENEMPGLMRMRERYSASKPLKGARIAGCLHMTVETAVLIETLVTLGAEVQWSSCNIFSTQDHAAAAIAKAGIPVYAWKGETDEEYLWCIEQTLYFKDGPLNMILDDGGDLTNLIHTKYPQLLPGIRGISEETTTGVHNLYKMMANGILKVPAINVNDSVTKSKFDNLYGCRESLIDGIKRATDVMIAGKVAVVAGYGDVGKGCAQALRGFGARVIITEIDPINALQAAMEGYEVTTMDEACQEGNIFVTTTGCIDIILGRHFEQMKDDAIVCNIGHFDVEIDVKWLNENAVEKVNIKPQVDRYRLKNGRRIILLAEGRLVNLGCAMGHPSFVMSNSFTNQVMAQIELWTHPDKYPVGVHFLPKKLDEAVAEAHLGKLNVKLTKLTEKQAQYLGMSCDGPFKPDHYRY
Test [2] relates to Vero. In words: Antiviral activity (cytotoxicity) was evaluated in vero cell cultures. The format is functional, Chlorocebus sabaeus.
Test [3] in a line: Minimum cytotoxic concentration against Coxsackie B4 virus in HeLa cell cultures, was determined. The format is functional, Coxsackievirus B4.
Test [4] concerns the target T1, Adenosylhomocysteinase. In words: Inactivation constant for S-adenosyl-homocysteine hydrolase, was determined using Kitz and Wilson equation {Kobs = Kinact. [I]/(Ki + [I])}.
Target sequence in this assay (P23526 2-432 limits assumed): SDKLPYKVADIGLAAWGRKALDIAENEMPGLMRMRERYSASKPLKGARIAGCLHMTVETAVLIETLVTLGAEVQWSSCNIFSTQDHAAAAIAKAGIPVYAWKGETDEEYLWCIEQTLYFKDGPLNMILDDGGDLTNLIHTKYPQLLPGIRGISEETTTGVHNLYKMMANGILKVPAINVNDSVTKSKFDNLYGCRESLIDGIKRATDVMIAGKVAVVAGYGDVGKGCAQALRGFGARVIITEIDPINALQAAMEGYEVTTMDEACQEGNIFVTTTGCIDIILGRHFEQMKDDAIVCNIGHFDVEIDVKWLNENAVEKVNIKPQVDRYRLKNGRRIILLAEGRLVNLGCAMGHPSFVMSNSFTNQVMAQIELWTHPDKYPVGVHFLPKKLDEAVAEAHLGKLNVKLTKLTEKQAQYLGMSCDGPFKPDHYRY
The next test has as its system Human betaherpesvirus 5. The test can be described thus: 50 % effective concentration against cytomegalo virus (CMV). Format: functional, organism-based. In short, it runs like this: (§1)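 Human embryonic lung (HEL) cells were used against CMV strains AD-169 and Davis and VZV strains YS, OKA, 07/1 and YS/R. EC50 values are for the antiviral effect. The minimum cytotoxic concentration and CC50 for HEL cells were measured alongside.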

Test [5] in a line: Minimum cytotoxic concentration against vesicular stomatitis virus in HeLa cell cultures, was determined. The format is functional.
For a further test, the system named is Human alphaherpesvirus 1. The test can be described thus: Activity against herpes simplex virus 1 (HSV-1) strain KOS, was determined; No activity. The format is functional, organism-based.
Test [6] relates to Human alphaherpesvirus 2. In words: Activity against herpes simplex virus 2 (HSV-2) strain G, was determined; No activity. Format: functional, organism-based.
Test [7] concerns Vesicular stomatitis virus. The test can be described thus: Activity against vesicular stomatitis virus, was determined; No activity. Format: functional, organism-based.
Test [8] deals with T1, Adenosylhomocysteinase. In words: Percent NAD+ content after incubation of S-adenosyl-homocysteine hydrolase (5.8 uM) with 100 uM of compound at 37 degree C for 20 min. The format is functional. In short, it runs like this:
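Enzyme in 50 mM potassium phosphate pH 7.2 with 1 mM EDTA. After the inhibitor step, cofactors were released with 5 N HClO4. NAD+ was quantified by C18 RP-HPLC at 258 nm, using a 2–98% acetonitrile gradient over 25 min against 25 mM phosphate pH 3.2 containing 10 mM heptane sulfonic acid.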
Target sequence in this assay (P23526 2-432 limits assumed): as above

Test [9] deals with Vaccinia virus. In words: Activity against vaccinia virus, was determined; No activity. The format is functional, organism-based. The following applies: Orthopoxvirus vaccinia.
The target in test [10] is T1, Adenosylhomocysteinase. In words: Percent S-adenosyl-homocysteine hydrolase (210 nM) activity remaining after incubating with 100 uM at 37 degree C for 20 minutes. In short, it runs like this:
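Human enzyme preincubated with compound in 50 mM potassium phosphate pH 7.2, 1 mM EDTA. Residual activity measured in the synthetic direction: 1 mM Ado plus 1 mM Hcy, 37 °C, 1 min, stopped with HClO4. AdoHcy quantified by RP-HPLC at 258 nm. Duplicate determinations averaged.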
Target sequence in this assay (P23526 2-432 limits assumed): as above

A further test deals with E6SM. The test can be described thus: Minimum concentration required to cause a microscopically detectable alteration of normal cell morphology in human embryonic skin muscle (E6SM) cell cultures. Format: functional. The note with it: for minimal effective concentration: read-out: MEC. In short, it runs like this:
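E6SM cell cultures were examined by microscopy. The value is the minimum concentration giving a detectable alteration of normal cell morphology.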

Test [11] relates to Human immunodeficiency virus 1. In words: Cytostatic concentration against […] virus strains IIIB and ROD, in T-lymphocytic MT-4 cells. The format is functional. The note with it: Human immunodeficiency virus 1, MT4. In outline: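 T-lymphocytic MT-4 cells were tested alongside HIV-1 IIIB and HIV-2 ROD antiviral assays. The CC50 is the 50% cytostatic concentration for the MT-4 cells.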

Test [12] in a line: Minimum cytotoxic concentration against respiratory syncytial virus in HeLa cell cultures, was determined. Format: functional.
In a further test the test system is Human alphaherpesvirus 3. In words: 50 % effective concentration against Varicella-Zoster virus (VZV) was determined. Format: functional, organism-based. In short, it runs like this: as §1
For test [13], the system named is Vero. In words: Antiviral activity was evaluated in vero cell cultures. Format: functional. The note with it: Chlorocebus sabaeus.
Test [14] relates to Vero. The test can be described thus: Activity was evaluated in vero cell cultures; Cytotoxic. The format is functional, cell-based. The note with it: Chlorocebus sabaeus.
Test [15] deals with Vaccinia virus. The test can be described thus: Minimum cytotoxic concentration against vaccinia virus, was determined. The format is functional, organism-based. The note with it: Orthopoxvirus vaccinia.
The subject of test [16] is Vesicular stomatitis virus. In words: Minimum cytotoxic concentration against vesicular stomatitis virus in HeLa cell cultures. Format: functional.
Test [17] deals with Human alphaherpesvirus 2. The test can be described thus: Activity against herpes simplex virus 2 (HSV-2) […], was determined; No activity. Format: functional, organism-based.
The next test has as its system Coxsackievirus B4. The test can be described thus: Minimum cytotoxic concentration against Coxsackie B4 virus in HeLa cell cultures. The format is functional.
The test system of test [18] is Respiratory syncytial virus. In words: Minimum cytotoxic concentration against respiratory syncytial virus in HeLa cell cultures. The format is functional.
Test [19] deals with HEL. The test can be described thus: 50 % cytotoxic concentration for human embryonic lung (HEL) cells. Format: functional. In short, it runs like this:
as §1

The test system of test [20] is HEL. In words: Minimum cytotoxic concentration determined in embryonic lung (HEL) cells. The format is functional, Homo sapiens. In short, it runs like this: as §1
The target in test [21] is T1, Adenosylhomocysteinase. The test can be described thus: Percent NAD+ content after incubation of AS-adenosylhomocysteine hydrolase (5.8 uM) with 100 uM of compound at 37 degree C for 20 min. The format is functional. In outline:
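Human AdoHcy hydrolase at 5.8 μM was preincubated with 100 μM inhibitor in 50 mM potassium phosphate, pH 7.2, with 1 mM EDTA, at 37 °C for 20 min. Cofactors were released with HClO4. NAD+ was quantified by C18 RP-HPLC (25 mM phosphate pH 3.2 with heptane sulfonic acid; acetonitrile gradient) with detection at 258 nm. Values are % NAD+ remaining.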
Target sequence in this assay (P23526 2-432 limits assumed): as above

Test [22] has as its system HEL. In words: Minimum cytotoxic concentration determined in embryonic lung (HEL) cells against human CMV, strains AD-169 and Davis and VZV, strains YS, OKA, 07/1, and YS/R. Format: functional. In outline: as §1
In test [23] the target is T1, Adenosylhomocysteinase. The test can be described thus: Inactivation constant for aS-adenosylhomocysteine hydrolase, was determined using Kitz and Wilson equation {Kobs = Kinact. [I]/(Ki + [I])}.
Target sequence in this assay (P23526 2-432 limits assumed): as above

By Ki is commonly meant a measure of affinity in units of concentration, obtained from inhibition or displacement. One may read the EC50 as the midpoint of the concentration-response curve. A low value points to higher potency in that assay. Usually CC50 stands for the concentration that lowers cell viability or growth by half. Higher therefore signals lower toxicity to the cells. Regarding `CCOC(=O)/C=C\C=C\[C@H]1OC(n2cnc3c(N)ncnc32)[C@H](O)[C@@H]1O` (some centres undefined), the Ki on Adenosylhomocysteinase [1] is 13.7 µM. In addition, the MCC50 (in the test on Vero [2]; in [3]; in [5]; in test [12]) was greater than 200 µM each time. Moreover, on Adenosylhomocysteinase [4], the K inact came to 0.59 min⁻¹. For the same molecule, the midpoint of the response with Human betaherpesvirus 5, the EC50, lay at 18 µM. In addition, the “antiviral activity against HSV-1” value with Human alphaherpesvirus 1 is “inactive”. Further, in the test on Human alphaherpesvirus 2 [6], the “Antiviral activity against HSV-2” value is “inactive”. Also, the antiviral activity entry (in [7]; in the test on Vaccinia virus [9]) was “inactive” throughout. This molecule showed an NAD+ content on Adenosylhomocysteinase [8] of 36.2%. At Adenosylhomocysteinase [10], this molecule had an Activity of 1.8%. The molecule further yielded an MEC50 in the test with E6SM greater than 40 µM. The molecule also returned a CC50 in test [11] of 160 µM.

In the test on Human alphaherpesvirus 3, `CCOC(=O)/C=C\C=C\[C@H]1OC(n2ccc(=O)[nH]c2=O)[C@H](O)[C@@H]1O` (some centres undefined) yielded an EC50 of 10 µM. Further, the MCC50 in [3], in [5] and in test [12] was greater than 200 µM in each case. For the same molecule, in the test with Vero [13], the MCC was greater than 200 µM. For the same molecule, the “antiviral activity against HSV-1” value in the test on Human alphaherpesvirus 1 was “inactive”. Besides, the “Antiviral activity against HSV-2” value in the test with Human alphaherpesvirus 2 [6] is “inactive”. For the same molecule, the antiviral activity entry (in test [7]; in the test with Vaccinia virus [9]) was “inactive” in each case. In addition, in the test with E6SM, the minimal effective concentration was greater than 40 µM. Moreover, the CC50 in [11] was 40 µM.

Consider `O=c1ccn(C2O[C@H](/C=C/C=C(Br)Br)[C@@H](O)[C@H]2O)c(=O)[nH]1` (some centres undefined), for which, in the test with Vero [14], the Activity entry was “Toxic”. The MCC50 entry with Vaccinia virus [15] and in the test with Human alphaherpesvirus 2 [17] was “inactive” throughout. For the same molecule, the MCC50 result (in test [16]; in the test with Coxsackievirus B4; in test [18]) was “>=200 uM” each time. Also, in the test with Human alphaherpesvirus 1, the “antiviral activity against HSV-1” value is “inactive”. In addition, the MEC50 in the test on E6SM was greater than 40 µM. Further, half-maximal cytotoxicity in test [11] (CC50) was put at 300 µM.

Turning to `Nc1ncnc2c1ncn2C1O[C@H](/C=C/C=C(Br)Br)[C@@H](O)[C@H]1O` (some centres undefined), the MCC50 in the test on Vero [2] was greater than 35000 µM; in test [3] it was greater than 35 µM; in test [5], greater than 35 µM; in the test on HEL [20], 45 µM; in test [12], greater than 35 µM. Also, the CC50 came to 54 µM with HEL [19] and 11 µM in test [11]. Moreover, the “antiviral activity against HSV-1” value in the test with Human alphaherpesvirus 1 is “inactive”. Further, the “Antiviral activity against HSV-2” value in the test on Human alphaherpesvirus 2 [6] was “inactive”. Besides, the antiviral activity entry (in [7]; with Vaccinia virus [9]) was “inactive” in each case. On Adenosylhomocysteinase [10], this molecule showed an Activity of 48%. The NAD+ content at Adenosylhomocysteinase [21] is 93.1%. Also, the MEC50 in the test with E6SM came out at 6.7 µM.

As for `CCOC(=O)/C=C/C=C/[C@H]1OC(n2ccc(=O)[nH]c2=O)[C@H](O)[C@@H]1O` (some centres undefined), the MCC50 in [3], in test [5] and in test [12] was greater than 200 µM in each case. Moreover, the MCC in the test with Vero [13] is greater than 200 µM. In addition, the “antiviral activity against HSV-1” value with Human alphaherpesvirus 1 is “inactive”. Moreover, in the test with Human alphaherpesvirus 2 [6], the “Antiviral activity against HSV-2” value was “inactive”. Further, the antiviral activity result (in test [7]; in the test on Vaccinia virus [9]) was “inactive” in each case. Also, the minimal effective concentration with E6SM is greater than 40 µM. For the same molecule, the CC50 in [11] was greater than 370 µM.

Take `CCOC(=O)/C=C/C=C/[C@H]1OC(n2cnc3c(N)ncnc32)[C@H](O)[C@@H]1O` (some centres undefined): at Adenosylhomocysteinase [1], the inhibition constant Ki was 10 µM. In addition, the MCC50 was greater than 200 µM in the test on Vero [2]; greater than 200 µM in test [3]; greater than 120 µM with HEL [22]; greater than 200 µM in test [5]; greater than 200 µM in test [12]. In addition, the “antiviral activity against HSV-1” value in the test on Human alphaherpesvirus 1 is “inactive”. The “Antiviral activity against HSV-2” value with Human alphaherpesvirus 2 [6] was “inactive”. Also, the antiviral activity result (in test [7]; with Vaccinia virus [9]) was “inactive” in each case. At Adenosylhomocysteinase [8], this molecule registered an NAD+ content of 25.9%. In addition, the K inact on Adenosylhomocysteinase [23] is 0.7 min⁻¹. Moreover, on Adenosylhomocysteinase [10], the Activity stood at 3.6%. The MEC50 in the test with E6SM is greater than 40 µM. Moreover, it took 175 µM to reach half-maximal cytotoxicity in [11] (CC50).
